Assay results taken from ChEMBL document CHEMBL1938298, “Synthesis and characterization of [¹²⁵I]2-iodo N-[(S)-{(S)-1-methylpiperidin-2-yl}(phenyl)methyl]3-trifluoromethyl-benzamide as novel imaging probe for glycine transporter 1” (Bioorg Med Chem, 2011).
Activity calls are given as the source filed them. The calls are words filed in the database; no cut-off is given here.

Experiments:
[1] = target: T1, Sodium- and chloride-dependent glycine transporter 1 (Rattus norvegicus) (UniProt P28572); assay: Binding affinity to GlyT1 in rat brain striatum at 0.03 to 0.04 nM preincubated for 20 mins in binding buffer before compound addition measured after 30 mins by autoradiography in presence of 0.01 mM NMDA receptor glycine site antagonist L-701,324 relative to control; assay type: tissue-based; conditions: tested as the 125I-labelled form
T1 sequence (whole entry): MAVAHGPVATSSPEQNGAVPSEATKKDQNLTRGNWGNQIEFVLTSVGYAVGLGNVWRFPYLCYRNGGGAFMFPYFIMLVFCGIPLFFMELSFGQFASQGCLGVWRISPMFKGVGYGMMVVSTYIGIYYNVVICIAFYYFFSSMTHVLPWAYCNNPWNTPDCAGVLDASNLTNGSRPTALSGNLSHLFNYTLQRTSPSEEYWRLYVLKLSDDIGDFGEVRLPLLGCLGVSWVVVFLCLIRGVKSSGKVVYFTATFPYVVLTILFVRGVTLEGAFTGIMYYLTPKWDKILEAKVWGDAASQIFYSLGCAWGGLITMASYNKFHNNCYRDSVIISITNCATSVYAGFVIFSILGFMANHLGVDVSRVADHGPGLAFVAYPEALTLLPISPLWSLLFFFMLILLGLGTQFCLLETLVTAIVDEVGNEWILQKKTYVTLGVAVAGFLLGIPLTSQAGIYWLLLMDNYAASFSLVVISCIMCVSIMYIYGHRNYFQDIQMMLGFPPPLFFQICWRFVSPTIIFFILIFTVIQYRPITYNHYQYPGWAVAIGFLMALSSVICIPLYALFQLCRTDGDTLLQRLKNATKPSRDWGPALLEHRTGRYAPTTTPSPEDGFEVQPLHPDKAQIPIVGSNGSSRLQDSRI

[2] = target: T1, Sodium- and chloride-dependent glycine transporter 1 (Rattus norvegicus); assay: Binding affinity to GlyT1 in rat brain cerebellar gray matter at 0.03 to 0.04 nM preincubated for 20 mins in binding buffer before compound addition measured after 30 mins by autoradiography relative to control; assay type: tissue-based; conditions: tested as the 125I-labelled form
Mus musculus [3] = assay: In vivo binding affinity to GlyT1 in ddY mouse brain hippocampus at 33.3 kBq, iv after 60 mins in presence of SSR504734 2 mg/kg, iv administered 15 mins prior to compound administration relative to control; assay type: functional, organism-based; set-up: dose 2 mg/kg; conditions: tested as the 125I-labelled form
Procedure, shortened: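 Male ddY mice (6 W, 30–35 g) were given [125I]5 (ca. 33.3 kBq, 0.1 mL) iv via tail vein. Blocker (2 mg/kg in 30% DMSO/saline) was given iv 15 min before the tracer. Mice were killed 30 or 60 min after injection and the brain regions were dissected and weighed. Gamma counting gave % dose/g, compared with control; n = 5–6.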

[4] = target: T1, Sodium- and chloride-dependent glycine transporter 1 (Rattus norvegicus); assay: Binding affinity to GlyT1 in rat brain corpus callosum at 0.03 to 0.04 nM preincubated for 20 mins in binding buffer before compound addition measured after 30 mins by autoradiography relative to control; assay type: tissue-based; conditions: tested as the 125I-labelled form
Procedure, shortened: (§1)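 Rat brain sagittal sections (20 µm), 20 min preincubation at 25 °C in Tris-HCl pH 7.5 binding buffer, then [125I] tracer (100 kBq, 0.03–0.04 nM) for 30 min at 25 °C. Nonspecific binding taken with 10 µM unlabeled ligand. Imaging-plate read-out as (PSL−BG)/mm². Mean ± SD, n = 4–5 from at least three rats; Mann–Whitney U-test.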

Mus musculus [5] = assay: In vivo binding affinity to GlyT1 in ddY mouse brain cortex at 33.3 kBq, iv after 60 mins in presence of SSR504734 2 mg/kg, iv administered 15 mins prior to compound administration relative to control; assay type: functional, organism-based; set-up: dose 2 mg/kg; conditions: tested as the 125I-labelled form
Procedure, shortened: (§2)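 Blocking study in male ddY mice (6 weeks, 30–35 g). The blocker (2 mg/kg in 30% DMSO/saline) was injected i.v. 15 min before about 33.3 kBq [125I]tracer i.v.; mice were killed at 30 or 60 min. Brains were divided into cortex, corpus callosum, hippocampus, thalamus, midbrain, medulla and cerebellum, weighed and gamma-counted as % dose/g. Values are mean ± SD, n = 5–6, compared to control by Kruskal–Wallis with Dunn's post-test.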

[6] = target: T1, Sodium- and chloride-dependent glycine transporter 1 (Rattus norvegicus); assay: Binding affinity to GlyT1 in rat brain cerebral cortex at 0.03 to 0.04 nM preincubated for 20 mins in binding buffer before compound addition measured after 30 mins by autoradiography in presence of 0.01 mM GlyT1 inhibitor HPCP relative to control; assay type: tissue-based; conditions: tested as the 125I-labelled form
Procedure, shortened: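 Rat brain sagittal sections (20 µm) preincubated 20 min at 25 °C in Tris-HCl buffer pH 7.5 (NaCl, KCl, MgCl2, CaCl2), then 30 min at 25 °C with [125I] tracer (100 kBq, 0.03–0.04 nM) plus competitor (10 µM; glycine 1 or 10 mM). Cold washes, imaging plate 3 days, ROI PSL minus background per mm². % control from ≥triplicate slices, three rats.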

[7] = target: T1, Sodium- and chloride-dependent glycine transporter 1 (Rattus norvegicus); assay: Binding affinity to GlyT1 in rat brain thalamus at 0.03 to 0.04 nM preincubated for 20 mins in binding buffer before compound addition measured after 30 mins by autoradiography in presence of GlyT1 inhibitor N-Me-SSR504734 relative to control; assay type: tissue-based; conditions: tested as the 125I-labelled form
Mus musculus [8] = assay: In vivo binding affinity to GlyT1 in ddY mouse brain cerebellum at 33.3 kBq, iv after 30 mins in presence of SSR504734 2 mg/kg, iv administered 15 mins prior to compound administration relative to control; assay type: functional, organism-based; set-up: dose 2 mg/kg; conditions: tested as the 125I-labelled form; procedure, shortened: as §2
[9] = target: T1, Sodium- and chloride-dependent glycine transporter 1 (Rattus norvegicus); assay: Binding affinity to GlyT1 in rat brain cerebral cortex at 0.03 to 0.04 nM preincubated for 20 mins in binding buffer before compound addition measured after 30 mins by autoradiography relative to control; assay type: tissue-based; conditions: tested as the 125I-labelled form; procedure, shortened: as §1
Pancreas [10] = assay: Drug uptake in ddY mouse pancreas at 11.1 kBq, iv after 15 min by gamma counting; assay type: ADME, organism-based; conditions: in vivo
Procedure, shortened: (§3)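 Male ddY mice (6 weeks, 30–35 g) were given about 11.1 kBq of [125I]tracer in 0.1 mL i.v. via the tail vein. At each time point the animals were killed and organs dissected, weighed and gamma-counted. Uptake is expressed as % injected dose per gram of tissue, mean ± SD, n = 5–6.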

Brain = assay: Drug uptake in ddY mouse brain at 11.1 kBq, iv after 5 min by gamma counting; assay type: ADME, organism-based; conditions: in vivo
Procedure, shortened: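 Male ddY mice (6 weeks, 30–35 g) received about 11.1 kBq [125I]tracer in 0.1 mL i.v. via tail vein. Killed at set times, organs dissected and weighed, radioactivity gamma counted. Reported as % injected dose/g tissue, mean ± SD, n = 5–6.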

Stomach [11] = assay: Drug uptake in ddY mouse stomach at 11.1 kBq, iv after 0.5 min by gamma counting; assay type: ADME, organism-based; conditions: in vivo; procedure, shortened: as §3
Mus musculus [12] = assay: In vivo binding affinity to GlyT1 in ddY mouse brain midbrain at 33.3 kBq, iv after 30 mins in presence of nonradioactive compound 2 mg/kg, iv administered 15 mins prior to compound administration relative to control; assay type: functional
Pancreas [13] = assay: Drug uptake in ddY mouse pancreas at 11.1 kBq, iv after 30 min by gamma counting; assay type: ADME, organism-based; conditions: in vivo, 0.5 h; procedure, shortened: as §3
Pancreas [14] = assay: Drug uptake in ddY mouse pancreas at 11.1 kBq, iv after 60 min by gamma counting; assay type: ADME, organism-based; conditions: in vivo, 1 h; procedure, shortened: as §3
Spleen = assay: Drug uptake in ddY mouse spleen at 11.1 kBq, iv after 180 min by gamma counting; assay type: ADME, organism-based; conditions: in vivo, 3 h; procedure, shortened: as §3
Stomach [15] = assay: Drug uptake in ddY mouse stomach at 11.1 kBq, iv after 30 min by gamma counting; assay type: ADME, organism-based; conditions: in vivo, 0.5 h; procedure, shortened: as §3

Activity [1] [%] | Activity [2] | Activity [4] | Activity [6] [%] | Activity [7] [%] | Activity [9] | Drug uptake (Pancreas [10]) [% ID/g] | Drug uptake (Brain) [% ID/g] | Drug uptake (Stomach [11]) [% ID/g] | Drug uptake (Pancreas [13]) [% ID/g] | Drug uptake (Pancreas [14]) [% ID/g] | Drug uptake (Spleen) [% ID/g] | Drug uptake (Stomach [15]) [% ID/g] | SMILES | Activity (Mus musculus [3]) | Activity (Mus musculus [5]) | Activity (Mus musculus [8]) | Activity (Mus musculus [12]) [%]
96.8 | inactive | Active | 31 | 25.1 | inactive | – | – | – | – | – | – | – | CN1CCCC[C@H]1[C@@H](NC(=O)c1cccc(C(F)(F)F)c1I)c1ccccc1 | inactive | inactive | inactive | –
– | – | – | – | – | – | 7.93 | 1.33 | 0.83 | 12.02 | 9.51 | 3.41 | 8.66 | CN1CCCC[C@H]1[C@@H](NC(=O)c1cccc(C(F)(F)F)c1[125I])c1ccccc1 | – | – | – | 48
